Experimental data taken from ChEMBL document CHEMBL4304756, “Second-Generation Tryptamine Derivatives Potently Sensitize Colistin Resistant Bacteria to Colistin” (ACS Med Chem Lett, 2019).

How the values were obtained:
Acinetobacter baumannii [1] = assay: Potentiation of colistin-induced antibacterial activity against Acinetobacter baumannii 3941 assessed as reduction in colistin MIC at 10 uM incubated for 16 hrs by broth microdilution method (reference value: 512 ug/ml); format: functional; details: Acinetobacter baumannii, 3941, 16 h
Acinetobacter baumannii [2] = assay: Potentiation of colistin-induced antibacterial activity against Acinetobacter baumannii 3941 assessed as reduction in colistin MIC at 15 uM incubated for 16 hrs by broth microdilution method (reference value: 512 ug/ml); format: functional; details: Acinetobacter baumannii, 3941, 16 h
Escherichia coli = assay: Potentiation of colistin-induced antibacterial activity against Escherichia coli YD626 harbouring mcr-1 gene assessed as colistin MIC at 50 uM incubated for 16 hrs by broth microdilution method (reference value: 8 ug/ml); format: functional; details: YD626, 16 h
[3] = Cytotoxicity against mouse 4T1 cells assessed as reduction in cell viability incubated for 18 hrs by MTT assay; format: cell-based
How it was run: (§1)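 4T1 mouse mammary tumor cells exposed to compound for 18 h, alone or together with colistin at 1 μg/mL. Medium then aspirated and replaced with 0.5 mg/mL MTT in culture medium for colorimetric viability read-out. CT50 taken as the concentration giving 50% cell viability.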

Acinetobacter baumannii [4] = assay: Potentiation of colistin-induced antibacterial activity against Acinetobacter baumannii 17978 harbouring mcr-1 gene assessed as reduction in colistin MIC at 5 uM incubated for 16 hrs by broth microdilution method (reference value: 16 ug/ml); format: functional; details: Acinetobacter baumannii, 17978, 16 h
How it was run: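 For the dose-response, colistin MIC was measured against mcr-1 plasmid-bearing E. coli, K. pneumoniae and A. baumannii while the adjuvant concentration was lowered stepwise (30, 15 μM, down to 5 μM). The aim was to find where the MIC rose above the 2 μg/mL CLSI susceptibility breakpoint.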

Klebsiella pneumoniae [5] = assay: Potentiation of colistin-induced antibacterial activity against Klebsiella pneumoniae C3 assessed as reduction in colistin MIC at 5 uM incubated for 16 hrs by broth microdilution method (reference value: 512 ug/ml); format: functional; details: C3, 16 h
Acinetobacter baumannii [6] = assay: Potentiation of colistin-induced antibacterial activity against Acinetobacter baumannii 4106 assessed as reduction in colistin MIC at 20 uM incubated for 16 hrs by broth microdilution method (reference value: 1024 ug/ml); format: functional; details: Acinetobacter baumannii, 4106, 16 h
Acinetobacter baumannii [7] = assay: Potentiation of colistin-induced antibacterial activity against Acinetobacter baumannii 17978 assessed as colistin MIC at 50 uM incubated for 16 hrs by broth microdilution method (reference value: 2 ug/ml); format: functional; details: Acinetobacter baumannii, 17978, 16 h
Acinetobacter baumannii [8] = assay: Antivirulence activity in Acinetobacter baumannii 4106 infected Galleria mellonella larvae model assessed as survival rate in presence of colistin at 50 mg/kg measured at 24 hrs interval over 4 days (reference value: 7 %); format: functional
How it was run: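 A. baumannii 4106 was given to Galleria mellonella larvae at 6 × 10^5 CFU, the lethal inoculum found by dose escalation. Larvae were treated with colistin 50 mg/kg, adjuvant 50 mg/kg, colistin plus adjuvant (50 mg/kg each), or tigecycline 100 mg/kg as positive control. Survival was scored out to day 4.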

[9] = Cytotoxicity against mouse 4T1 cells assessed as reduction in cell viability in presence of 1 ug/ml colistin incubated for 18 hrs by MTT assay; format: cell-based; how it was run: as §1
Acinetobacter baumannii [10] = assay: Potentiation of colistin-induced antibacterial activity against Acinetobacter baumannii 3941 assessed as reduction in colistin MIC at 7.5 uM incubated for 16 hrs by broth microdilution method (reference value: 512 ug/ml); format: functional; details: Acinetobacter baumannii, 3941, 16 h
Klebsiella pneumoniae [11] = assay: Potentiation of colistin-induced antibacterial activity against Klebsiella pneumoniae B9 assessed as reduction in colistin MIC at 10 uM incubated for 16 hrs by broth microdilution method (reference value: 512 ug/ml); format: functional; details: B9, 16 h
How it was run: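 Colistin MIC was measured against chromosomally colistin-resistant strains (K. pneumoniae B9, C3; A. baumannii 4106, among four strains) with adjuvant at fixed levels from 20 μM down to 7.5 μM. Fold reduction was reported against colistin alone, with the CLSI breakpoint taken as ≤2 μg/mL.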

Which MIC (Acinetobacter baumannii [1]) does the source give for `O=C(NCCc1c[nH]c2ccc(Br)cc12)Nc1cc(Cl)c(Br)c(Cl)c1` here?
Its MIC is 4 µg/mL.

And the MIC (Acinetobacter baumannii [2])?
The MIC was 4 µg/mL.

And the MIC (Escherichia coli)?
The MIC was 1 µg/mL.

What about the CC50 at 18 h [3] of the same molecule?
The CC50 at 18 h was 94.1 µM.

What about the MIC (Acinetobacter baumannii [4]) of the same molecule?
Its MIC is 1 µg/mL.

What about the MIC (Klebsiella pneumoniae [5]) of the same molecule?
Its MIC is 4 µg/mL.

What about the MIC (Acinetobacter baumannii [6]) of the same molecule?
The MIC was no more than 0.5 µg/mL.

And the MIC (Acinetobacter baumannii [7])?
Its MIC is 0.5 µg/mL.

What about the Activity (Acinetobacter baumannii [8]) of the same molecule?
Its Activity is 47%.

And the CC50 at 18 h [9]?
The CC50 at 18 h was 64.9 µM.

What about the MIC (Acinetobacter baumannii [10]) of the same molecule?
Its MIC is 16 µg/mL.

What about the MIC (Klebsiella pneumoniae [11]) of the same molecule?
The MIC was no more than 0.25 µg/mL.
